# In the library only some 1.9% were active in any assay of this set; here they are far more common.
# FAS-TE inh: blocks the thioesterase domain of human fatty acid synthase. P49327. recombinant FAS-TE, OMFH fluorogenic substrate, fluorescence endpoint. inhibition, % at 15 µM. actives 0.67% (n = 360,000). AID 602261;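 active = compounds whose normalised, plate-corrected inhibition of enzyme fluorescence in the single-dose primary screen is 50% or more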;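 also: 0% = DMSO with enzyme and 100% = substrate without enzyme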
# ADAM17 inh: ADAM17 inhibition, QFRET primary screen; inhibition, % at 6.95 µM; actives 0.83% (n = 370,000); AID 720648; P78536; recombinant ADAM17, EDANS/DABCYL FRET peptide cleavage;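 active = inhibition above the mean of compounds lying between control limits plus 3 SD, set per campaign, cut at about 8.5% in these data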;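 also: 0% = DMSO-only wells as the low control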
# Target sequence (P78536 215-824 limits assumed): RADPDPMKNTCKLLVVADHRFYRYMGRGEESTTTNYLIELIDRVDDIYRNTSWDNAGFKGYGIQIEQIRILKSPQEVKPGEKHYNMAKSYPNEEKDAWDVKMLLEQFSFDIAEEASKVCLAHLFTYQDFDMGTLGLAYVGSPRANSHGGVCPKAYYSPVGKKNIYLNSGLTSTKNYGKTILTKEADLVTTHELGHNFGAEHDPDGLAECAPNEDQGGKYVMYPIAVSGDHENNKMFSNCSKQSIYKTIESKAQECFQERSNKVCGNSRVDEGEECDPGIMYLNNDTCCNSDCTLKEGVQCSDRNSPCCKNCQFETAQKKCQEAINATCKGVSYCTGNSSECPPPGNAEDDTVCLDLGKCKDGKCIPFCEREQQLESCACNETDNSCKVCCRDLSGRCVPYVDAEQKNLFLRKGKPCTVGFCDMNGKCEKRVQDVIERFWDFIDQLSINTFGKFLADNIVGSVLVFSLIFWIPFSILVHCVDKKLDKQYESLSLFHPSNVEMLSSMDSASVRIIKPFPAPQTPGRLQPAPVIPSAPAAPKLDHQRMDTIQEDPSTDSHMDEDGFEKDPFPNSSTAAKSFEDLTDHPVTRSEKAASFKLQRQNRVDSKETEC
# ADAM10 inh: inhibits human ADAM10 | recombinant ADAM10, EDANS/DABCYL FRET peptide cleavage, 3 h | inhibition, % at 7 µM | O14672 | actives 0.62% (n = 370,000);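 active = inhibition above a per-campaign cutoff equal to the mean of compounds falling between control-based bounds plus 3 SD, cut at about 20% in these data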;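 also: 0% = DMSO wells while the 100% control is not disclosed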
# SENP1 FRET inh: SENP1 (human) catalytic domain inhibition; Q9P0U3; recombinant SENP1 catalytic domain, CyPet-SUMO1-YPet FRET cleavage; inhibition, % at 10 µM; actives 0.21% (n = 360,000); AID 624204;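 active = inhibition at least 30% at 10 µM, raw YFP signal under a set limit, fluorescence ratio 0.5 to 1.5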;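 also: 0% = enzyme with DMSO and 100% = no enzyme wells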
#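 Assay system – human recombinant His6-tagged SENP1 catalytic domain enzyme · Input – SENP1 enzyme, 20 pM final · Buffer or medium – Tris pH 8 buffer plus EDTA, NaCl, BME, BSA, NP40, catalase · Schedule – 50 min reaction at room temperature · Technique – FRET read of cyan and yellow fluorescence · Control set – no-enzyme wells low, DMSO-plus-enzyme wells high control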
# FAS-TE inh conf: confirmation of human fatty acid synthase thioesterase inhibitors. AID 624325. actives 45% (n = 2,300). inhibition, % at 15 µM. shares compounds with FAS-TE inh. recombinant FAS-TE, OMFH fluorogenic substrate, fluorescence;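 active = compounds inhibiting the enzyme by at least 50% at 15 µM in any one of the replicates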;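 also: 0% = enzyme with DMSO only and 100% = wells lacking enzyme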
# * hit, by the source's call; i = inactive; / = no result given.
SMILES,FAS-TE inh,ADAM17 inh,ADAM10 inh,SENP1 FRET inh,FAS-TE inh conf
C=CCN=C1NC(CCc2ccccc2)C(C(=O)OC)=C(C)N1C (configuration not stated),/,-6,-9,/,/
O=C(COC(=O)c1cc([N+](=O)[O-])ccc1N1CCOCC1)NCCc1ccccc1,78*,-3,-6,1,66*
COCCCn1c(=NC(=O)c2ccccc2)c(C#N)cc2c(=O)n3cccc(C)c3nc21,51*,-417,i,-34,46
Nc1ccc(C(=O)OCC(=O)N2c3ccccc3Sc3ccccc32)cc1[N+](=O)[O-],66*,-1,3,-1,24
CC(/C=C1\SC(=S)N(c2ccc(C(=O)O)cc2)C1=O)=C\c1ccccc1,90*,-4,9,2,14
Cc1ccc(NC(=O)OCCCN2C(=O)CCC23CCC(C)CC3)cc1C (configuration not stated),/,4,11,/,/
O=C(CN1C(=O)C2(OCCCO2)c2ccccc21)NCc1ccc2ccccc2c1,/,1,2,/,/
O=C1OCCN1C(=O)[C@H]1[C@H](c2ccccc2)C(c2ccc(F)cc2)=NN1c1ccc(Br)cc1,98*,-23,-65,-63,18
COc1ccc(C(=O)OCCN2CCN(C3CN(Cc4cn(Cc5cccc(C)c5)nn4)S(=O)(=O)C3)CC2)cc1OC (configuration not stated),/,-4,-3,/,/
O=C(Nc1nc(-c2ccccc2)cs1)c1ccc2c(=O)n3c(nc2c1)CCCCC3,62*,-1,1,-1,15
C[C@H](NC(=O)C1CCN(S(=O)(=O)c2ccccc2)CC1)C(=O)NCc1ccc(Cl)c(Cl)c1,52*,-3,-11,1,46*
COc1cccc(CC(=O)O[C@@H]2CCC[C@@]3(C(=O)N(Cc4ccccc4)c4ccccc43)[C@H]2NC(=O)CCc2ccccc2)c1,/,7,15,/,/
O=c1cc2c(nn1Cc1cccc([N+](=O)[O-])c1)-c1ccccc1CC2,71*,-2,-6,-1,24
CN(C(=O)c1cccc(NC(=O)Cc2ccc(NC(=O)C3CCN(S(=O)(=O)c4cccc([N+](=O)[O-])c4)CC3)cc2)c1)C1CCCC1,59*,4,6,3,25
NCCNc1ccc([N+](=O)[O-])c(Sc2nc3ccccc3[nH]2)c1,-1,3,5,2,/
O=C(CSc1ccc([N+](=O)[O-])cn1)Nc1cc(C(F)(F)F)ccc1N1CCOCC1,56*,2,1,1,15
COc1ccc([C@@H]2[C@@H]3C(=O)N(C(C)(C)C)C(=O)[C@@H]3[C@]3(Cc4ccc(Cl)cc4)C(=O)N(c4cccc(Br)c4)C(=O)N23)cc1,95*,-5,-6,1,22
COc1ccc(F)cc1-c1cc(C(=O)NCc2ccc(C(F)(F)F)cc2)[nH]n1,53*,4,12,-3,13
O=c1cc(CSc2ccc(Cl)cc2)[nH]c2[nH]n(-c3ccccc3)c(=O)c12,1,2,9,0,/
Cc1cc2oc(=O)cc(CN3CCN(S(=O)(=O)/C=C/c4ccccc4)CC3)c2cc1C,54*,1,8,-4,12
CC(CCc1ccco1)NC(=O)c1cccc2c1C(=O)N(C1CCCCC1)C2 (configuration not stated),63*,4,11,0,9
CCN(CC)C(=O)CC[C@H]1CC[C@]2(CCCN(Cc3nccn3C)C2)O1,/,-2,-1,/,/
CC(=O)c1ccc(N(C(=O)c2ccco2)C(C(=O)NC2CCCC2)c2ccc(N3CCOCC3)cc2)cc1 (configuration not stated),55*,-1,0,0,52*
O=C(NCCc1ccc(Cl)cc1)c1ccc2[nH]c(=O)c(=O)[nH]c2c1,-7,-94,-274,-1,/
CCOc1ccc(S(=O)(=O)N(C(=O)c2ccco2)c2cc3sc(=O)oc3c3ccccc23)cc1,51*,3,2,5,32
SMILES,FAS-TE inh,ADAM17 inh,ADAM10 inh,SENP1 FRET inh,FAS-TE inh conf
Cc1ccc(Cl)cc1N1CCN(C(=O)C2CCN(S(=O)(=O)c3cccnc3)CC2)CC1,50*,0,6,1,22
CC(C(=O)O)N1C(=O)/C(=C/c2cccn2C)SC1=S (configuration not stated),-9,2,9,-36,/
CCCCCCCCN1CCS(=O)(=O)N(Cc2ccccc2)C(C(=O)OC)C1 (configuration not stated),/,5,7,/,/
CC(C)NC(=S)N/N=C1\CCCCc2ccccc21,12,-2,2,2,/
CC(C)(C)c1ccc(COC(=O)CN2C(=O)NC3(CCCC3)C2=O)cc1,68*,3,-4,1,76*
COc1ccc(C)cc1Nc1n[n+](-c2ccccc2)c(-c2ccc(OC)c(OC)c2OC)s1,-146,-4,0,-3,/
COc1ccc(-c2cc3nc4c(c(N5CCC6(CC5)OCCO6)n3n2)CCC4)cc1,51*,-1,-2,-10,43
Cc1ccc([N+](=O)[O-])cc1NC(=O)c1ccccc1,16,-3,1,0,/
CCN1C(=O)[C@H]2[C@@H](c3ccc(C)cc3)N3C(=O)N(c4ccc(C)cc4)C(=O)[C@@]3(Cc3ccc(Cl)cc3)[C@H]2C1=O,60*,-2,6,0,20
COc1ccccc1NC(=O)O[C@@H]1CC[C@@]23CCCN2C(=O)CCC[C@H]3C1,/,-6,-8,/,/
COc1ccc(OC)c(CNc2ccc([N+](=O)[O-])cc2C)c1,28,5,11,-4,/
O=C(OCc1cn(Cc2ccc(F)cc2F)nn1)N1CCOCC1,/,-7,-3,/,/
O=C(CCNC(=O)c1ccc(Br)cc1)NC1CCCCCC1,3,8,-6,0,/
COc1ccc2c(C)c(Cl)c(=O)oc2c1,3,i,i,-3,/
CCO[C@H]1OC(C(=O)NCc2ccccc2)=C[C@@H](C2CCCCC2)[C@@H]1CCCO,57*,-3,0,-2,63*
CCn1c(=O)n(CC(=O)N2CCC(C)CC2)c(=O)c2ccccc21,/,-2,-7,/,/
COc1cc(NC(=O)C2CCCN(S(=O)(=O)c3cccc4cccnc34)C2)cc(OC)c1 (configuration not stated),/,2,2,/,/
CCN(CC)C(=O)CC[C@H]1CC[C@]2(CCCN(C(=O)c3ccco3)C2)O1,/,-3,-10,/,/
O=C(N/N=C/c1coc2ccc(Cl)cc2c1=O)c1cc(O)cc(O)c1,67*,-1,-1,0,41
CCCC(=O)OC12CCCN(C1)/C(=C/c1cccc(N(C)C)c1)C2 (configuration not stated),/,-12,-36,/,/
O=C1N[C@@H](Cc2ccccc2)C(=O)N2[C@H]1C[C@]1([C@]34C[C@H]5C(=O)N[C@@H](Cc6ccccc6)C(=O)N5[C@H]3N(S(=O)(=O)c3ccccc3)c3ccccc34)c3ccccc3N(S(=O)(=O)c3ccccc3)[C@H]21,77*,1,6,-4,4
CCOc1ccccc1N(CC(=O)NC1CCCCC1)C(=O)c1nsc(Cl)c1Cl,50*,-3,6,1,18

# Bioassay records from PubChem BioAssay.
